Measured values as given in ChEMBL document CHEMBL1138064, “Discovery of N-[(3R)-1-azabicyclo[2.2.2]oct-3-yl]furo[2,3-c]pyridine-5-carboxamide, an agonist of the alpha7 nicotinic acetylcholine receptor, for the potential treatment of cognitive deficits in schizophrenia: synthesis and structure--activity relationship” (J Med Chem, 2006).
pEC50, pIC50, pKi: −log10 of the molar value.

Tests used:
[1] = species: Homo sapiens; experiment: Inhibition of elastase at 1 uM
[2] = molecular target: Sodium-dependent noradrenaline transporter (Homo sapiens) (UniProt P23975); experiment: Inhibition of human NE transporter at 1 uM
[3] = molecular target: Muscarinic acetylcholine receptor M4 (Homo sapiens) (UniProt P08173); experiment: Inhibition of M4 receptor at 1 uM
Muscarinic acetylcholine receptor M4 (Homo sapiens), sequence (P08173 whole entry): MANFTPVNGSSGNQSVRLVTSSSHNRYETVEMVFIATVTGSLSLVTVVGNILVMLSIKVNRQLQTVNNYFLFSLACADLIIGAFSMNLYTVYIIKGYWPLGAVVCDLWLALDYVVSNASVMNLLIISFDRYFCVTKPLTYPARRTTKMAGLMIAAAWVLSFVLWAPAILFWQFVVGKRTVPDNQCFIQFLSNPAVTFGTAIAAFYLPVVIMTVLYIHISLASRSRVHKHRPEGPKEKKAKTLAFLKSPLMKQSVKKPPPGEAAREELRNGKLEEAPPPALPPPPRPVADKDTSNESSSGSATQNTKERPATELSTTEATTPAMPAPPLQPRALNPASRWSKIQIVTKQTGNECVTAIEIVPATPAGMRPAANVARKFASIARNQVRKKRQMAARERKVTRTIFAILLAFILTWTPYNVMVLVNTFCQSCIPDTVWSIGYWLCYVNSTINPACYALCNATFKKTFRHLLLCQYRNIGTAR

[4] = molecular target: Serotonin 3 (5-HT3) receptor; experiment: Binding affinity to 5HT3 receptor; type: protein-complex assay, Homo sapiens
[5] = molecular target: Vasoactive intestinal polypeptide receptor 2 (Homo sapiens) (UniProt P41587); experiment: Inhibition of PACAP receptor at 1 uM
Vasoactive intestinal polypeptide receptor 2 (Homo sapiens), sequence (P41587 whole entry): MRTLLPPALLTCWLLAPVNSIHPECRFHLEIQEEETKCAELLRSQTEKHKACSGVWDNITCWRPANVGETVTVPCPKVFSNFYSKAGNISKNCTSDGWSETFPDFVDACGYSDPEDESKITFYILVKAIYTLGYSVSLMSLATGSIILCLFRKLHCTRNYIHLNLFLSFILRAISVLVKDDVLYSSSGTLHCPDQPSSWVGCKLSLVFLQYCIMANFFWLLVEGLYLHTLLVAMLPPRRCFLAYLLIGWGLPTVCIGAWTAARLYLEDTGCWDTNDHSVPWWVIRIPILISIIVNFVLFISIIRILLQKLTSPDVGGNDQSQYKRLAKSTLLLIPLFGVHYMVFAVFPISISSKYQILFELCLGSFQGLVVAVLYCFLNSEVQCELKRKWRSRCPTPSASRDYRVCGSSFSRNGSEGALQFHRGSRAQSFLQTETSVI

[6] = molecular target: Adenosine receptor A1 (Homo sapiens) (UniProt P30542); experiment: Inhibition of adenosine A1 receptor at 1 uM
[7] = Clearance in rat constant infusion model; type: ADME, organism-based; settings: in vivo, iv
Procedure, shortened: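 Clearance determined in a rat constant infusion model.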

[8] = molecular target: Substance-P receptor (Homo sapiens) (UniProt P25103); experiment: Inhibition of NK1 receptor at 1 uM
[9] = molecular target: Sodium/potassium-transporting ATPase (Homo sapiens) (UniProt P05023+P14415+P05026+P50993+P54709+P13637+Q13733+P54710); experiment: Inhibition of Sodium/potassium-transporting ATPase at 1 uM; type: protein-complex assay
[10] = species: Homo sapiens; experiment: Inhibition of stimulated adenylate cyclase at 1 uM
[11] = molecular target: GABA-A receptor; anion channel (Homo sapiens) (UniProt P14867+P47870+P18507+P28472+P48169+Q99928+Q9UN88+P34903+O00591+O14764+Q8N1C3+P18505+P78334+P47869+P31644+Q16445); experiment: Inhibition of central BZD receptor at 1 uM; type: protein-complex assay
[12] = molecular target: Tyrosine 3-monooxygenase (Homo sapiens) (UniProt P07101); experiment: Inhibition of tyrosine hydroxylase at 1 uM
Tyrosine 3-monooxygenase (Homo sapiens), sequence (P07101 whole entry): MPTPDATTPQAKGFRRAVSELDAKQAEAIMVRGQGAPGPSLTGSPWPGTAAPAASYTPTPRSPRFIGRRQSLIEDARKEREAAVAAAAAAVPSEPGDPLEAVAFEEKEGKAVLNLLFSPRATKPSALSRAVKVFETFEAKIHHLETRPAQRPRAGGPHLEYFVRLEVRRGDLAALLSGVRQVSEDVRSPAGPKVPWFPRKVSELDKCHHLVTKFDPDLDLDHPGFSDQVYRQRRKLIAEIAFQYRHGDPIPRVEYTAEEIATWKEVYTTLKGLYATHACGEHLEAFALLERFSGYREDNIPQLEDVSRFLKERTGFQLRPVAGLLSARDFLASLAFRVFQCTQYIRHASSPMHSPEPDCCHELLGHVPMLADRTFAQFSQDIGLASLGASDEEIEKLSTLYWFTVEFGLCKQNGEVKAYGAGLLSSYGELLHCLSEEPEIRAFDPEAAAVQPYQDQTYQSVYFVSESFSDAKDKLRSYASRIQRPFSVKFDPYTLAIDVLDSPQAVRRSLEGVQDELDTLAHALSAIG

[13] = species: Homo sapiens; experiment: Inhibition of chloride channel at 1 uM
[14] = Oral bioavailability in rat constant infusion model; type: ADME, organism-based; settings: in vivo
Procedure, shortened: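 Rat clearance and oral bioavailability derived from a constant infusion model.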

[15] = system: Rattus norvegicus; experiment: Drug level in Sprague-Dawley rat brain at 10 mg/kg, iv; type: ADME, organism-based; set-up: dose 10 mg/kg, route intravenous; settings: in vivo, read-out: Drug uptake
Procedure, shortened: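 Anesthetized rats received d-amphetamine (1 mg/kg, iv) and then the agonist iv in the auditory gating model. Brain concentrations were measured after the iv agonist dose.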

[16] = species: Homo sapiens; experiment: Inhibition of potassium channel V type at 1 uM
[17] = molecular target: Muscarinic acetylcholine receptor M2 (Homo sapiens) (UniProt P08172); experiment: Inhibition of M2 receptor at 1 uM
[18] = molecular target: Human immunodeficiency virus type 1 protease (Human immunodeficiency virus 1) (UniProt Q72874); experiment: Inhibition of HIV1 protease at 1 uM
[19] = molecular target: Phosphodiesterase 3 (Homo sapiens) (UniProt Q14432+Q13370); experiment: Inhibition of PDE3 at 1 uM; type: protein assay
[20] = molecular target: Serotonin 3 (5-HT3) receptor; experiment: Activity at 5HT3 receptor expressed in SHEP1 cells by FLIPR assay; type: functional, cell-based, Homo sapiens
Procedure, shortened: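 Cell-based FLIPR functional assay in SH-EP1 cells expressing 5-HT3.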

[21] = Activity at alpha7-5HT3 chimera expressed in SHEP1 cells by FLIPR assay; type: functional, cell-based; settings: Homo sapiens, SH-EP1
Procedure, shortened: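 Cell-based FLIPR functional assay in SH-EP1 cells expressing the α7-5HT3 chimera. Values are the average of at least five experiments for most compounds.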

[22] = molecular target: Neuronal acetylcholine receptor; alpha3/beta4 (Homo sapiens, UniProt P30926+P32297); experiment: Inhibition of alpha-3-beta-4 nAChR expressed in SHSY5Y cells by FLIPR assay; type: functional, cell-based, SH-SY5Y
Neuronal acetylcholine receptor; alpha3/beta4, sequence (P30926 whole entry): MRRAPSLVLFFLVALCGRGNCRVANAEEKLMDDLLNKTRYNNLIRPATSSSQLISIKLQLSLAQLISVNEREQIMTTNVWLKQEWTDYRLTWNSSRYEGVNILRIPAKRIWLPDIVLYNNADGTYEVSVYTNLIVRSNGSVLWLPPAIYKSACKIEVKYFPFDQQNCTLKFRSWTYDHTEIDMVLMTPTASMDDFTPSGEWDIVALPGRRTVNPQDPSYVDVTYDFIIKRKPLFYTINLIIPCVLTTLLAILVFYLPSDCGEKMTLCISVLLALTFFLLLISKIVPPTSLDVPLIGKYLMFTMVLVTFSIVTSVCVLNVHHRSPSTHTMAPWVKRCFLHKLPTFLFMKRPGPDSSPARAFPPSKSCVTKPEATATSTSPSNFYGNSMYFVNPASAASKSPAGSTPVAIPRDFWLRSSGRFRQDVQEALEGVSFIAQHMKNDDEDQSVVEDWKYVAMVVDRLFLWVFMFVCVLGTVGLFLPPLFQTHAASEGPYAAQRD
Neuronal acetylcholine receptor; alpha3/beta4, sequence (P32297 whole entry): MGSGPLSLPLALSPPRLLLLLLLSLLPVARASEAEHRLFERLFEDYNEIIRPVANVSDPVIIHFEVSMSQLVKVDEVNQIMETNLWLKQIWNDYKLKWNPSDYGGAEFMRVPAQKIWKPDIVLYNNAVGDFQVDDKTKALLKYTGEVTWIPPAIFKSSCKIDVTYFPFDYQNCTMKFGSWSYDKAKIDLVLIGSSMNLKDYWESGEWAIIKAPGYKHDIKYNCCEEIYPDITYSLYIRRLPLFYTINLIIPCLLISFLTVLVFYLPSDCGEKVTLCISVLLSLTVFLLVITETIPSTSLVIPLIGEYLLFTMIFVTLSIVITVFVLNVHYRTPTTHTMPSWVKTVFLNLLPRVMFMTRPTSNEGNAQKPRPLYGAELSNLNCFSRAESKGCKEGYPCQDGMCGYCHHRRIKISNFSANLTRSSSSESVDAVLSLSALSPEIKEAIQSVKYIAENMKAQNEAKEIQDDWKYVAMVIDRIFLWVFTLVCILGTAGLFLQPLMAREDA
Procedure, shortened: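 FLIPR cell-based functional assay in SH-SY5Y cells, which carry α3β4-containing ganglion-type nAChRs; tested for agonist and antagonist activity; IC50 in µM.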

[23] = molecular target: Vasopressin V1a receptor (Homo sapiens) (UniProt P37288); experiment: Inhibition of V1A receptor at 1 uM
Vasopressin V1a receptor (Homo sapiens), sequence (P37288 whole entry, looked up): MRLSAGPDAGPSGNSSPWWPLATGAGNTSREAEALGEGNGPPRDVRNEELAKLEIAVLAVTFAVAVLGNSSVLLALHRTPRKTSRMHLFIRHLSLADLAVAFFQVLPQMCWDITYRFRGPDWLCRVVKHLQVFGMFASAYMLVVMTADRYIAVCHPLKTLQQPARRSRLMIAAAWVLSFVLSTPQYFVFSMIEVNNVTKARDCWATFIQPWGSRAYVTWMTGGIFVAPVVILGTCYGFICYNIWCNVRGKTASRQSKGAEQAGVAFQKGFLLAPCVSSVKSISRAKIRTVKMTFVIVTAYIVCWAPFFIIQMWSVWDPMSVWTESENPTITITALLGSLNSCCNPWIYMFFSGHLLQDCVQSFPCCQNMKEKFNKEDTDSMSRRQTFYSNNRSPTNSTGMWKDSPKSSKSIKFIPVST

[24] = molecular target: Cytochrome P450 2D6 (Homo sapiens, UniProt P10635); experiment: Inhibition of CYP2D6; type: ADME
Cytochrome P450 2D6, sequence (P10635 whole entry): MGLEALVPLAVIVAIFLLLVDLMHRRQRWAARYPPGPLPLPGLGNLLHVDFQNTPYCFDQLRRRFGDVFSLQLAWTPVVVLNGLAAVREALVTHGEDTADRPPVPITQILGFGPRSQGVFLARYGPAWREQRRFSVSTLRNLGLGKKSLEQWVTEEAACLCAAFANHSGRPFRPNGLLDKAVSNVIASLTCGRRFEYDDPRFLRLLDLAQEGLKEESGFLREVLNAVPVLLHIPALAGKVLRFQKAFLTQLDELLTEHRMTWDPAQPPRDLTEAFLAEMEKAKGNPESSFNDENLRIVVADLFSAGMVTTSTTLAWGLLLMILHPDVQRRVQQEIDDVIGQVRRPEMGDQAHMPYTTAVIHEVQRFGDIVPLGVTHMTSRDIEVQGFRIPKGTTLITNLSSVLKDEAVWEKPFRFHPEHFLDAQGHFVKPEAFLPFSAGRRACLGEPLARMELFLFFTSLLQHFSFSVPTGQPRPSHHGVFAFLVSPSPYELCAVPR

[25] = molecular target: Translocator protein (Homo sapiens) (UniProt P30536); experiment: Inhibition of peripheral BZD receptor at 1 uM
Translocator protein (Homo sapiens), sequence (P30536 whole entry): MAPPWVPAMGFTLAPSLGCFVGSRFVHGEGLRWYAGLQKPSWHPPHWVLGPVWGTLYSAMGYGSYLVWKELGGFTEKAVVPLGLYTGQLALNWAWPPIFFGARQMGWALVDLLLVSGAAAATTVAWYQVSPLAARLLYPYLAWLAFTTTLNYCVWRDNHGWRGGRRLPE

[26] = molecular target: Adrenergic receptor alpha-2 (Homo sapiens) (UniProt P08913+P18825+P18089); experiment: Inhibition of adrenergic alpha2 receptor at 1 uM; type: protein assay
[27] = Clearance in rat at 5 mg/kg; type: ADME, organism-based; set-up: dose 5 mg/kg; settings: in vivo
[28] = molecular target: Muscarinic acetylcholine receptor M3 (Homo sapiens) (UniProt P20309); experiment: Inhibition of M3 receptor at 1 uM
[29] = molecular target: Kappa-type opioid receptor (Homo sapiens) (UniProt P41145); experiment: Inhibition of human kappa opioid receptor at 1 uM
Kappa-type opioid receptor (Homo sapiens), sequence (P41145 whole entry): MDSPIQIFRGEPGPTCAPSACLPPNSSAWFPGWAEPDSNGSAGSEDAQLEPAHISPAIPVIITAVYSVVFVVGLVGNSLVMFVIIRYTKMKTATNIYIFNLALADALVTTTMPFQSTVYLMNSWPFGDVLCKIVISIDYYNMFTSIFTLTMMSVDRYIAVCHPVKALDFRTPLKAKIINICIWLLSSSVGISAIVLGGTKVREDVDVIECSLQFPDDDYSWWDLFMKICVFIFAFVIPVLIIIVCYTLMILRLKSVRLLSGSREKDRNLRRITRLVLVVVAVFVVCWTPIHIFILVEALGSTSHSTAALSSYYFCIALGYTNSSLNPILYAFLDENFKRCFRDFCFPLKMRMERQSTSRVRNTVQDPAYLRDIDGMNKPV

[30] = molecular target: B2 bradykinin receptor (Homo sapiens) (UniProt P30411); experiment: Inhibition of B2 receptor at 1 uM
B2 bradykinin receptor (Homo sapiens), sequence (P30411 whole entry): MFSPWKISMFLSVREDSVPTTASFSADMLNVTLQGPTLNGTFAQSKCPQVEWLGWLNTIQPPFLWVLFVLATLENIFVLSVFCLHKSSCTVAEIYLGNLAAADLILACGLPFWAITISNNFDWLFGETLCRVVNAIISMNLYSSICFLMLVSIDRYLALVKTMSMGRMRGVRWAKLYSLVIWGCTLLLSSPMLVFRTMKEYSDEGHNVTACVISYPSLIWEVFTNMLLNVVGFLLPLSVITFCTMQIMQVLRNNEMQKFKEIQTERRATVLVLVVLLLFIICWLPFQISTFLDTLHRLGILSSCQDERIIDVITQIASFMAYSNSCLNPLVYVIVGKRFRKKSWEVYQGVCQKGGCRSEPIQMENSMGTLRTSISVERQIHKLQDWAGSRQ

[31] = molecular target: Somatostatin receptor (Homo sapiens) (UniProt P35346+P30874+P31391+P30872+P32745); experiment: Inhibition of sst receptor at 1 uM; type: protein assay
[32] = molecular target: Histamine H1 receptor (Homo sapiens) (UniProt P35367); experiment: Inhibition of central histamine H1 receptor at 1 uM
[33] = molecular target: Cannabinoid receptor 1 (Homo sapiens) (UniProt P21554); experiment: Inhibition of CB1 receptor at 1 uM
Cannabinoid receptor 1 (Homo sapiens), sequence (P21554 whole entry): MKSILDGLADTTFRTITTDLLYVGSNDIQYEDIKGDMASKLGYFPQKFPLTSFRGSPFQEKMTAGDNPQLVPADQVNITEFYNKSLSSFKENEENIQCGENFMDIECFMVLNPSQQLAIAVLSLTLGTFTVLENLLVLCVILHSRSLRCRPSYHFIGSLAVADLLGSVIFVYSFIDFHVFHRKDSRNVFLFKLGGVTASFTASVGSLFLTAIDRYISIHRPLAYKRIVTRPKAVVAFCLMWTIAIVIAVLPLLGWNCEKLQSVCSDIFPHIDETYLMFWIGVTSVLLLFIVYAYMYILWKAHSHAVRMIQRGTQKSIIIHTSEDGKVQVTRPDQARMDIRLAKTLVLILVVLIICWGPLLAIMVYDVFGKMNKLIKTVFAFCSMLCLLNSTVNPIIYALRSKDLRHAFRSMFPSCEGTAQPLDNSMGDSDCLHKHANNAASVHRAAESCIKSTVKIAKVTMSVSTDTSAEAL

SMILES: O=C(N[C@H]1CN2CCC1CC2)c1cc2ccoc2cn1 [PHA-543613]
- inhibition [1]: 22%
- inhibition [2]: < 10%
- inhibition [3]: < 10%
- pKi [4]: 6.29
- inhibition [5]: < 10%
- inhibition [6]: < 10%
- clearance [7]: 50 mL/min/kg
- inhibition [8]: 26%
- inhibition [9]: < 10%
- inhibition [10]: < 10%
- inhibition [11]: < 10%
- inhibition [12]: < 10%
- inhibition [13]: < 10%
- bioavailability [14]: 63%
- concentration [15]: 14.9 µM
- inhibition [16]: < 10%
- inhibition [17]: 23%
- inhibition [18]: < 10%
- inhibition [19]: < 10%
- pKi [20]: 6.20
- pEC50 [21]: 7.19
- pIC50 [22]: < 4.00
- inhibition [23]: 14%
- pIC50 [24]: < 5.00
- inhibition [25]: < 10%
- inhibition [26]: 14%
- clearance [27]: 33.3 mL/min/kg
- inhibition [28]: 33%
- inhibition [29]: < 10%
- inhibition [30]: < 10%
- inhibition [31]: < 10%
- inhibition [32]: < 10%
- inhibition [33]: < 10%
